Experimental data published in ChEMBL document CHEMBL4808167, “Design, Synthesis, and Evaluation of Small Molecule Gαq/11 Protein Inhibitors for the Treatment of Uveal Melanoma” (J Med Chem, 2021).

Assays:
[1] = Antiproliferative activity against human MP41 cells assessed as inhibition of cell growth after 72 hrs by CCK8 assay; assay type: functional, cell-based; details: MP41, 72 h
In short: (§1)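 92.1 or MP41 cells in RPMI-1640 with 10% FBS were seeded at 3 × 10³ cells/well. Exposed to serial concentrations for 72 h at 37 °C, 5% CO₂. CCK-8 added for 1−4 h, absorbance read at 450 nm. IC₅₀ from concentration−response curve fit, mean ± SD.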

[2] = target: GNAQ/GNA11 (Homo sapiens) (UniProt P50148+P29992); assay: Inhibition of Galphaq/11 (unknown origin) expressed in CHO cells coexpressing M1 receptor assessed as reduction in carbachol-induced IP1 accumulation at 10 uM preincubated for 1 hr followed by carbachol stimulation and measured after 1 hr by HTRF assay relative to control; assay type: cell-based; details: time 2.0 hrs
[3] = Antiproliferative activity against human 92.1 cells assessed as inhibition of cell growth after 72 hrs by CCK8 assay; assay type: functional, cell-based; details: Homo sapiens, 921, 72 h; in short: as §1

inhibition [2] | SMILES | IC50 [1] | IC50 [3]
14.2% | O=C([C@@H]1CCCN1)N1CCn2cc(-c3ccccc3)nc2[C@@H]1CC1CCCCC1 | 63.4 µM | 27.4 µM
11.8% | CC[C@H](C)C(=O)N1CCn2cc(-c3ccccc3)nc2[C@H]1C(C)C | > 100 µM | > 100 µM
6.6% | CC(C)[C@H]1c2nc(-c3ccccc3)cn2CCN1C(=O)[C@@H](N)Cc1ccc(O)cc1 | > 100 µM | > 100 µM
9.9% | CC(C)C(=O)N1CCn2cc(-c3ccccc3)nc2[C@@H]1C(C)C | > 100 µM | > 100 µM
33.9% | CC(C)[C@H]1c2nc(-c3ccccc3)cn2CCN1C(=O)[C@@H](N)CS | > 100 µM | 65.7 µM
24.2% | CCN(CC)[C@@H](CS)C(=O)N1CCn2cc(-c3ccccc3)nc2[C@@H]1CC1CCCCC1 | > 100 µM | > 100 µM
6.2% | N=C(N)NCCC[C@H](N)C(=O)N1CCn2cc(-c3ccccc3)nc2[C@@H]1CC1CCCCC1 | > 100 µM | > 100 µM
14.4% | CC(C)C(=O)N1CCn2cc(-c3ccccc3)nc2[C@H]1C(C)C | > 100 µM | > 100 µM
21.7% | CC(C)[C@H](N)C(=O)N1CCn2cc(-c3ccccc3)nc2[C@@H]1CC1CCCCC1 | 83 µM | 40.3 µM
1.8% | CC[C@@H](C)[C@H](N)C(=O)N1CCn2cc(-c3ccccc3)nc2[C@@H]1C(C)C | > 100 µM | > 100 µM
17.1% | C[C@H](N)C(=O)N1CCn2cc(-c3ccccc3)nc2[C@@H]1CC1CCCCC1 | 95.9 µM | 35.5 µM
13.2% | CN[C@@H](CS)C(=O)N1CCn2cc(-c3ccccc3)nc2[C@H]1CC(C)C | 59.3 µM | > 100 µM
44.2% | CC(C)C(=O)N1CCn2cc(-c3ccccc3)nc2[C@@H]1CC1CCCCC1 | > 100 µM | 42.3 µM
22.5% | C[C@H](O)C(=O)N1CCn2cc(-c3ccccc3)nc2[C@@H]1CC1CCCCC1 | 56.3 µM | > 100 µM
29.3% | N[C@@H](CO)C(=O)N1CCn2cc(-c3ccccc3)nc2[C@@H]1CC1CCCCC1 | > 100 µM | 78.4 µM
2.6% | CC(C)C[C@@H]1c2nc(-c3ccccc3)cn2CCN1C(=O)C(C)C | > 100 µM | > 100 µM
19.5% | N[C@@H](CS)C(=O)N1CCn2cc(-c3ccccc3)nc2[C@H]1Cc1ccccc1 | 20 µM | 25.8 µM
25.3% | CC(C)C[C@H]1c2nc(-c3ccccc3)cn2CCN1C(=O)[C@@H](N)CS | 91.9 µM | 35.2 µM
24.4% | C[C@H]1c2nc(-c3ccccc3)cn2CCN1C(=O)[C@@H](N)CS | > 100 µM | > 100 µM
11.9% | CN(C)[C@@H](CS)C(=O)N1CCn2cc(-c3ccccc3)nc2[C@@H]1CC1CCCCC1 | > 100 µM | > 100 µM
4% | CC(C)C[C@@H]1c2nc(-c3ccccc3)cn2CCN1C(=O)[C@@H](N)CO | > 100 µM | > 100 µM
1.1% | CC[C@H](C)C(=O)N1CCn2cc(-c3ccccc3)nc2[C@H]1CC(C)C | 85.8 µM | 84.4 µM
19.8% | NC(=O)C[C@H](N)C(=O)N1CCn2cc(-c3ccccc3)nc2[C@@H]1CC1CCCCC1 | > 100 µM | > 100 µM
48.4% | CC(C)[C@@H]1c2nc(-c3ccccc3)cn2CCN1C(=O)[C@@H](N)CS | > 100 µM | 62.7 µM
11.7% | CC(C)[C@@H]1c2nc(-c3ccccc3)cn2CCN1C(=O)[C@@H](N)CCCCN | > 100 µM | > 100 µM
12.9% | CC[C@H](C)C(=O)N1CCn2cc(-c3ccccc3)nc2[C@@H]1C(C)C | > 100 µM | > 100 µM
25.6% | C[C@@H](CS)C(=O)N1CCn2cc(-c3ccccc3)nc2[C@@H]1CC1CCCCC1 | > 100 µM | 33.1 µM

inhibition [2] | SMILES | IC50 [1] | IC50 [3]
0.96% | CC[C@@H](C)[C@H](N)C(=O)N1CCn2cc(-c3ccccc3)nc2[C@H]1C(C)C | 97.2 µM | > 100 µM
21.9% | NCC(=O)N1CCn2cc(-c3ccccc3)nc2[C@@H]1CC1CCCCC1 | > 100 µM | 19.3 µM
21.2% | N[C@@H](Cc1ccccc1)C(=O)N1CCn2cc(-c3ccccc3)nc2[C@@H]1CC1CCCCC1 | 25.5 µM | 30.1 µM
9.5% | CC(C)[C@@H]1c2nc(-c3ccccc3)cn2CCN1C(=O)[C@@H](N)CO | > 100 µM | > 100 µM
10.7% | C[C@@H](O)[C@H](N)C(=O)N1CCn2cc(-c3ccccc3)nc2[C@@H]1CC1CCCCC1 | > 100 µM | > 100 µM
2.8% | CC(C)[C@H]1c2nc(-c3ccccc3)cn2CCN1C(=O)[C@@H](N)CO | > 100 µM | > 100 µM
18.5% | NC(=O)CC[C@H](N)C(=O)N1CCn2cc(-c3ccccc3)nc2[C@@H]1CC1CCCCC1 | > 100 µM | 87.2 µM
11.5% | CN[C@@H](CS)C(=O)N1CCn2cc(-c3ccccc3)nc2[C@@H]1C(C)C | > 100 µM | 45 µM
18% | CC(C)[C@@H]1c2nc(-c3ccccc3)cn2CCN1C(=O)[C@@H](N)Cc1ccc(O)cc1 | 97.6 µM | > 100 µM
36.8% | NCCCC[C@H](N)C(=O)N1CCn2cc(-c3ccccc3)nc2[C@@H]1CC1CCCCC1 | > 100 µM | > 100 µM
15.9% | CC(C)C[C@H](N)C(=O)N1CCn2cc(-c3ccccc3)nc2[C@@H]1CC1CCCCC1 | 33.5 µM | 55.4 µM
24.7% | N[C@@H](Cc1c[nH]cn1)C(=O)N1CCn2cc(-c3ccccc3)nc2[C@@H]1CC1CCCCC1 | > 100 µM | 91.9 µM
10.2% | N[C@@H](CC(=O)O)C(=O)N1CCn2cc(-c3ccccc3)nc2[C@@H]1CC1CCCCC1 | > 100 µM | > 100 µM
50.4% | CC(C)C[C@@H]1c2nc(-c3ccccc3)cn2CCN1C(=O)[C@@H](N)CS | 47.7 µM | 64.1 µM
7.4% | N[C@@H](Cc1c[nH]c2ccccc12)C(=O)N1CCn2cc(-c3ccccc3)nc2[C@@H]1CC1CCCCC1 | 15.6 µM | 20.6 µM
3.7% | CC(C)C[C@@H]1c2nc(-c3ccccc3)cn2CCN1C(=O)[C@@H](N)Cc1ccc(O)cc1 | > 100 µM | > 100 µM
6% | C[C@@H]1c2nc(-c3ccccc3)cn2CCN1C(=O)[C@@H](N)CS | > 100 µM | > 100 µM
12.4% | CSCC[C@H](N)C(=O)N1CCn2cc(-c3ccccc3)nc2[C@@H]1CC1CCCCC1 | > 100 µM | 42 µM
30% | CN[C@@H](CS)C(=O)N1CCn2cc(-c3ccccc3)nc2[C@@H]1CC1CCCCC1 | 27.8 µM | 24 µM
22.9% | N[C@@H](CS)C(=O)N1CCn2cc(-c3ccccc3)nc2[C@@H]1Cc1ccccc1 | 19.8 µM | 45.2 µM
30.5% | CN[C@@H](CS)C(=O)N1CCn2cc(-c3ccccc3)nc2[C@H]1C(C)C | > 100 µM | > 100 µM
1.3% | CC(C)C[C@@H]1c2nc(-c3ccccc3)cn2CCN1C(=O)[C@@H](N)CCCCN | > 100 µM | > 100 µM
6.5% | CC[C@@H](C)[C@H](N)C(=O)N1CCn2cc(-c3ccccc3)nc2[C@H]1CC(C)C | > 100 µM | > 100 µM
19.8% | O=C(CCS)N1CCn2cc(-c3ccccc3)nc2[C@@H]1CC1CCCCC1 | > 100 µM | 29.1 µM
5.3% | CC(C)[C@H]1c2nc(-c3ccccc3)cn2CCN1C(=O)[C@@H](N)CCCCN | > 100 µM | > 100 µM
16.2% | N[C@@H](CCC(=O)O)C(=O)N1CCn2cc(-c3ccccc3)nc2[C@@H]1CC1CCCCC1 | > 100 µM | > 100 µM
47.1% | CC[C@H](C)C(=O)N1CCn2cc(-c3ccccc3)nc2[C@@H]1CC1CCCCC1 | 79 µM | 27.4 µM
